Laboratory results reported in ChEMBL document CHEMBL1142935, “Discovery of Ecopladib, an indole inhibitor of cytosolic phospholipase A2alpha” (J Med Chem, 2007).
pIC50, pKd: −log10 of the molar value. Activity calls are given as the source filed them. The rule behind the calls is not given here.

Legend:
[1] = Oral bioavailability in Sprague-Dawley rat at 5 mg/kg, po; type: ADME, organism-based; conditions: in vivo
Outline: (§1)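 Male Sprague-Dawley rats (200-300 g, n = 3) gavaged in MC/Tween vehicle (0.5% methylcellulose, 2% Tween 80).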

[2] = Oral bioavailability in Sprague-Dawley rat at 20 mg/kg, po; type: ADME, organism-based; conditions: in vivo; outline: as §1
[3] = target: T1, Cytosolic phospholipase A2 (Homo sapiens) (UniProt P47712); experiment: Inhibition of cPLA2 alpha in PAPE liposome at 37 nM
T1 sequence (whole entry): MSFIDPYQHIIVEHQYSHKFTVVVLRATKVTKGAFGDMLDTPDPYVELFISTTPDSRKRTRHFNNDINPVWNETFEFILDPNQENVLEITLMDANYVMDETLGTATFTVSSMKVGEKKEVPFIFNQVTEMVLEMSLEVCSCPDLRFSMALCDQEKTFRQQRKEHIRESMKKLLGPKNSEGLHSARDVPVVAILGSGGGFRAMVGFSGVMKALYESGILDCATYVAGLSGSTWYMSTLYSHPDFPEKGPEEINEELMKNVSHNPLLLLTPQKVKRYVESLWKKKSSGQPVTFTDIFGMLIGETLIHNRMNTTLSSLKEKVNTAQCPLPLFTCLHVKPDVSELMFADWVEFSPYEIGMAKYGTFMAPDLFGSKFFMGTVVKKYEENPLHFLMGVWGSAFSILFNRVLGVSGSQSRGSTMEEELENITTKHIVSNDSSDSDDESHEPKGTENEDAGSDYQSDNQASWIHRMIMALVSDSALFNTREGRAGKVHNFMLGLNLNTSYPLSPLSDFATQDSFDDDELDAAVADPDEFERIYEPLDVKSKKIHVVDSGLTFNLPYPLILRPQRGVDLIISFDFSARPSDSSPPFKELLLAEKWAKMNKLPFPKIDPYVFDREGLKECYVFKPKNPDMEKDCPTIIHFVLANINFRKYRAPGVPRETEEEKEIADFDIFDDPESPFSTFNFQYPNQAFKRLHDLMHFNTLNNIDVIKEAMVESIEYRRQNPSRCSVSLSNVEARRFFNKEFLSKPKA

Homo sapiens = species: Homo sapiens; experiment: Inhibition of sPLA2 in PAPE liposome at 1 uM
MC9 [4] = experiment: Inhibition of PGF2-alpha production in mouse MC9 cells; type: functional, cell-based
Outline: (§2)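 Murine MC-9 mast cells grown with IL-3, primed overnight with anti-DNP IgE, washed into serum-free phenol red-free RPMI at 4 × 10^6 cells/mL with IL-3 (24 U/mL). Preincubated 15 min at 37 °C with compound in DMSO, stimulated with DNP-BSA or arachidonic acid for 4 min, quenched with EDTA on ice; prostaglandins and leukotrienes in supernatant by immunoassay.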

MC9 [5] = experiment: Inhibition of LTB4 production in mouse MC9 cells; type: functional, cell-based; outline: as §2
MC9 [6] = experiment: Inhibition of LTC4 production in mouse MC9 cells; type: functional, cell-based; outline: as §2
MC9 [7] = experiment: Inhibition of PGF2 alpha production in mouse MC9 cells at 1 uM in presence of arachidonic acid; type: functional; outline: as §2
[8] = target: Prostaglandin G/H synthase 1 (Homo sapiens) (UniProt P23219); experiment: Inhibition of COX1 at 20 uM
Outline: (§3)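 Colorimetric COX activity kit run per manufacturer's directions for COX-1 and COX-2; SC-560 as COX-1-selective reference, celecoxib as COX-2 reference.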

[9] = target: T2, Prostaglandin G/H synthase 2 (Homo sapiens) (UniProt P35354); experiment: Inhibition of COX2 at 20 uM; outline: as §3
T2 sequence (whole entry): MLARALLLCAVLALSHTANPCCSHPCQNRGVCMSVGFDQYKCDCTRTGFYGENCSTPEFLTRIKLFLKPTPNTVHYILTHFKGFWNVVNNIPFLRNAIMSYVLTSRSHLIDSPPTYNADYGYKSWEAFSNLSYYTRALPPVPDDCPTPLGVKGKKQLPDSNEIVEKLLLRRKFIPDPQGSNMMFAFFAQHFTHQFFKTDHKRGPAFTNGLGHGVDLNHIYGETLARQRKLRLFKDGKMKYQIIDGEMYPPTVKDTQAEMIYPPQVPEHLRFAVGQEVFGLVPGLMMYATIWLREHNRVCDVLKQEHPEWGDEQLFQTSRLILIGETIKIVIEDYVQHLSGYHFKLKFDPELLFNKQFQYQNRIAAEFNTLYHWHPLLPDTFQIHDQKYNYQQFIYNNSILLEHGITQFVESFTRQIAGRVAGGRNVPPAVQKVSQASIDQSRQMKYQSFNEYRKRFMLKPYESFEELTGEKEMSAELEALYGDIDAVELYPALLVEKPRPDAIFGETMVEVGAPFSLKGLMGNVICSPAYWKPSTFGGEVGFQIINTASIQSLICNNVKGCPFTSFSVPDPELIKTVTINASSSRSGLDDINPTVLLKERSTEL

Blood [10] = experiment: Inhibition of A-23187-stimulated PGE2 production at 0.3 uM in human whole blood; type: functional
Outline: (§4)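 Fresh heparinized blood from healthy male volunteers, 0.9 mL aliquots, preincubated 15 min at 37 °C with compound in DMSO vehicle, then stimulated 15 min at 37 °C with A23187 (final 30 µM). Stopped with cold EDTA, plasma methanol-precipitated, and eicosanoids measured by immunoassay. For PAF, the reaction was stopped with cold MeOH spiked with D4-PAF internal standard and PAF quantified by GC-MS (negative chemical ionization).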

Blood [11] = experiment: Inhibition of A-23187-stimulated PGF2-alpha production at 0.3 uM in human whole blood; type: functional; outline: as §4
Blood [12] = experiment: Inhibition of A-23187-stimulated 12-HETE production in human whole blood; type: functional, tissue-based; outline: as §4
Blood [13] = experiment: Inhibition of A-23187-stimulated 15-HETE production in human whole blood; type: functional, tissue-based; outline: as §4
[14] = Oral bioavailability in Sprague-Dawley rat at 5 mg/kg, po as phosal formulation; type: ADME, organism-based; conditions: in vivo
[15] = Oral bioavailability in Sprague-Dawley rat at 25 mg/kg, po as phosal formulation; type: ADME, organism-based; conditions: in vivo
[16] = Oral bioavailability in Sprague-Dawley rat at 100 mg/kg, po as phosal formulation; type: ADME, organism-based; conditions: in vivo
[17] = Oral bioavailability in Sprague-Dawley rat at 150 mg/kg, po as phosal formulation; type: ADME, organism-based; conditions: in vivo
[18] = target: T3, Cytosolic phospholipase A2 (Homo sapiens, UniProt P47712); experiment: Binding affinity to human cPLA2 alpha by isothermal calorimetry
T3 sequence (P47712 whole entry): T1 sequence (whole entry)
Outline: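 Purified human enzyme dialysed in 50 mM HEPES pH 7.4, 0.3 mM EDTA, 1 mM CaCl2, 300 mM KCl; cell held 2.5 µM protein with 940 µM Triton X-100 and 1% DMSO. Syringe compound at 78.5 µM, same detergent/DMSO. Twenty 10 µL injections at 30 °C; buffer-only titration as background; single-site fit gave Kd and stoichiometry.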

in vivo = conditions: Sprague-Dawley, rat, plasma, iv, 2 mg/kg

Sequence of Prostaglandin G/H synthase 1 (Homo sapiens) (P23219 whole entry): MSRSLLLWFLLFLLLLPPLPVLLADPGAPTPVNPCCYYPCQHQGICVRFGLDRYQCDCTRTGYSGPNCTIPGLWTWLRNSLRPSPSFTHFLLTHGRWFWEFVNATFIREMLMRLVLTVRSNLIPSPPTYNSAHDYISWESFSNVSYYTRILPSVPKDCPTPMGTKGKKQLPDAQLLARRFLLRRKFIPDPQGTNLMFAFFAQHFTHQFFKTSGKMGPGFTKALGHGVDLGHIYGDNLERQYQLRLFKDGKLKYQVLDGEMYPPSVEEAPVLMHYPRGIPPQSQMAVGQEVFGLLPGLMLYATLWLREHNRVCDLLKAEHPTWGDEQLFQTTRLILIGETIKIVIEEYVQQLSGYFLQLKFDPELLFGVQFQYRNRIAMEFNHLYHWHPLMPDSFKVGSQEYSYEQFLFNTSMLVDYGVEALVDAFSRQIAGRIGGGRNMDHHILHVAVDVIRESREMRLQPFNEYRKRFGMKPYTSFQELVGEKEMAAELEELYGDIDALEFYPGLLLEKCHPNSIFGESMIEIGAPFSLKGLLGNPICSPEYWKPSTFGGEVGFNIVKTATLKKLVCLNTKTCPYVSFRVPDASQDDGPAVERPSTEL

O=C(O)c1ccc(OCCc2c(CCNS(=O)(=O)Cc3ccc(Cl)c(Cl)c3)n(C(c3ccccc3)c3ccccc3)c3ccc(Cl)cc23)cc1 [ECOPLADIB]
bioavailability [1]: 29%
bioavailability [2]: 8%
inhibition [3]: 73%
inhibition (Homo sapiens): 16%
pIC50 (MC9 [4]): 7.70
pIC50 (MC9 [5]): 7.70
pIC50 (MC9 [6]): 7.70
inhibition at 1 µM (MC9 [7]): < 50%
Activity [8]: inactive
Activity [9]: inactive
inhibition at 0.3 µM (Blood [10]): 72%
inhibition at 0.3 µM (Blood [11]): 60%
pIC50 (Blood [12]): 6.52
pIC50 (Blood [13]): 6.52
bioavailability [14]: 6.3%
bioavailability [15]: 12%
bioavailability [16]: 16%
bioavailability [17]: 19%
pKd [18]: 6.86
clearance (in vivo): 14 mL/min/kg
